The source of these data is ChEMBL document CHEMBL1629705, “PSI-7851, a pronucleotide of beta-D-2'-deoxy-2'-fluoro-2'-C-methyluridine monophosphate, is a potent and pan-genotype inhibitor of hepatitis C virus replication” (Antimicrob Agents Chemother, 2010).

Assay [1] deals with T1, DNA-directed RNA polymerase II subunit RPB1 (Homo sapiens, UniProt P24928). The assay can be described thus: Inhibition of human RNA polymerase 2 assessed as synthesis of RNA products at 1 uM. The method in brief: (§1)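 In vitro transcription by HeLa nuclear extract from CMV immediate-early promoter DNA. Mix: 400 μM ATP, CTP and UTP, 16 μM GTP, [α-32P]GTP, 3 mM MgCl2, in 20 mM HEPES pH 7.9 buffer with KCl, EDTA, DTT and glycerol. Inhibitor up to 1 mM. 30°C for 60 min. RNA purified, run on 6% sequencing gel and quantified by phosphorimager.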

The target of assay [2] is T1, DNA-directed RNA polymerase II subunit RPB1. Briefly: Inhibition of human RNA polymerase 2. The method in brief: as §1
Assay [3] has the same target. Briefly: Inhibition of human RNA polymerase 2 assessed as synthesis of RNA products at 500 uM. The method in brief:
as §1

Assay [4] concerns Hepatitis C virus. Briefly: Selectivity ratio of EC90 for Hepatitis C virus harboring NS5B polymerase S282T mutant gene to EC90 for Hepatitis C virus harboring wild-type NS5B polymerase. The class given is functional, Hepacivirus hominis. The method in brief: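 Clone A genotype 1b (Con1) replicon cells, wild-type or S282T mutant (selected with 2′-C-methyladenosine). 1,500 cells/well, 4 days with serially diluted compound. HCV RNA by real-time RT-PCR; EC90 from dose–response.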

The test system of assay [5] is Hepatitis C virus. The assay can be described thus: Antiviral activity against Hepatitis C virus harboring NS5B polymerase S96T/N142T mutant gene infected in human […] cells by luciferase-based replicon assay. The class given is functional, Hepacivirus hominis. The method in brief:
(§2)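 ET-lunet cells with the ET genotype 1b replicon, wild-type or S96T/N142T (ET replicon with these mutations electroporated into Lunet cells, selected in 0.2 mg/ml G418). 3,000 cells/well, 4 days with serially diluted compound. Firefly luciferase luminescence read-out; EC90 from dose–response.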
For orientation: Replicon systems follow genome replication, usually without infectious particles.

Assay [6] has as its system Hepatitis C virus. The assay can be described thus: Antiviral activity against Hepatitis C virus harboring NS5B polymerase S282T mutant gene infected in human HuH7 cells by luciferase-based replicon assay. Type of assay: functional, Hepacivirus hominis. The following applies: Huh-7.
For assay [7], the system named is Hepatitis C virus. The assay can be described thus: Antiviral activity against Hepatitis C virus harboring wild-type NS5B infected in human HuH7 cells by luciferase-based replicon assay. The following applies: Huh-7. Type of assay: functional, Hepacivirus hominis.
For assay [8], the system named is Hepatitis C virus. The assay can be described thus: Antiviral activity against Hepatitis C virus harboring wild-type NS5B infected in human lunet cells by luciferase-based replicon assay. Type of assay: functional, Hepacivirus hominis. The method in brief:
as §2

Assay [9] has as its system Hepatitis C virus. Briefly: Antiviral activity against Hepatitis C virus harboring NS5B polymerase S96T mutant gene infected in human lunet cells by luciferase-based replicon assay. Type of assay: functional, Hepacivirus hominis. The method in brief:
as §2

The subject of assay [10] is Hepatitis C virus. Briefly: Selectivity ratio of EC90 for Hepatitis C virus harboring NS5B polymerase S96T mutant gene to EC90 for HCV harboring wild type NS5B polymerase. Type of assay: functional, Hepacivirus hominis.
For assay [11], the system named is Hepatitis C virus. Briefly: Antiviral activity against Hepatitis C virus. The class given is functional, organism-based, Hepacivirus hominis.
Assay [12] relates to Hepatitis C virus. Briefly: Antiviral activity against Hepatitis C virus assessed as inhibition of viral rebound at 0.1 uM after 3 weeks in presence of G418. The note with it: Hepacivirus hominis. The class given is functional, organism-based. The method in brief:
(§3)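 ET-lunet replicon cells seeded at 1 × 10^5/well without G418, treated at 0.1, 1 or 2 μM (final DMSO 0.5%). Passaged 1:3–1:4 every 3–4 days for 3 weeks with fresh compound. Then compound withdrawn and cells grown 3 more weeks in 0.25 mg/ml G418. HCV RNA by RT-PCR (ΔΔCt vs rRNA and DMSO controls, log change). Colonies fixed in formaldehyde and stained with crystal violet at 6 weeks.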

Assay [13] has as its system Hepatitis C virus. Briefly: Antiviral activity against Hepatitis C virus assessed as clearance of HCV from replicon cells at 1 uM. The class given is functional, organism-based. The note with it: Hepacivirus hominis. The method in brief:
(§4)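 ET-lunet replicon cells, 1 × 10^5/well, no G418, with compound at 0.1, 1 or 2 μM (final DMSO 0.5%). Passaged 1:3 or 1:4 every 3–4 days for 3 weeks with fresh compound, then 3 more weeks with 0.25 mg/ml G418 and no inhibitor. HCV RNA by RT-PCR normalized to rRNA (ΔΔCt vs DMSO) at each passage. Crystal violet colony staining at 6 weeks.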

Assay [14] deals with Hepatitis C virus. The assay can be described thus: Antiviral activity against Hepatitis C virus assessed as inhibition of viral rebound at 2 uM after 3 weeks in presence of G418. Type of assay: functional, organism-based. The following applies: Hepacivirus hominis. The method in brief: as §4
Assay [15] deals with Hepatitis C virus. Briefly: Antiviral activity against Hepatitis C virus assessed as log reduction in viral RNA at 0.1 uM after 3 weeks. Type of assay: functional, Hepacivirus hominis. The method in brief:
as §3

The test system of assay [16] is Hepatitis C virus. The assay can be described thus: Antiviral activity against Hepatitis C virus assessed as clearance of HCV from replicon cells at 2 uM. The class given is functional, organism-based. The note with it: Hepacivirus hominis. The method in brief: as §4
Assay [17] relates to Hepatitis C virus. Briefly: Antiviral activity against Hepatitis C virus assessed as inhibition of viral rebound at 1 uM after 3 weeks in presence of G418. The class given is functional, organism-based. The following applies: Hepacivirus hominis. The method in brief:
as §4

Assay [18] deals with Hepatitis C virus. The assay can be described thus: Antiviral activity against Hepatitis C virus isolate Con1 infected in human HuH-7 cells assessed as inhibition of viral RNA replication after 4 days by luciferase reporter gene assay. Type of assay: functional, Hepacivirus hominis. The note with it: Con1, Huh-7, 96 h. The method in brief: (§5)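 Genotype 1b Con1 subgenomic replicon cells (ET-lunet, 3,000 cells/well, firefly luciferase ET replicon; clone A, 1,500 cells/well) incubated 4 days with serially diluted compound. Replication read by luciferase luminescence and/or real-time RT-PCR.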
On the technique in general: In a reporter assay the amount or activity of a reporter protein is the signal.

The test system of assay [19] is Hepatitis C virus. The assay can be described thus: Antiviral activity against Hepatitis C virus Con1 infected in human lunet cells assessed as inhibition of viral RNA replication after 4 days by luciferase reporter gene assay. The class given is functional, organism-based, Hepacivirus hominis. The note with it: 96 h. The method in brief: as §5
The target of assay [20] is T2, DNA polymerase subunit gamma-1 (Homo sapiens, UniProt P54098).
T2 sequence (P54098 whole entry): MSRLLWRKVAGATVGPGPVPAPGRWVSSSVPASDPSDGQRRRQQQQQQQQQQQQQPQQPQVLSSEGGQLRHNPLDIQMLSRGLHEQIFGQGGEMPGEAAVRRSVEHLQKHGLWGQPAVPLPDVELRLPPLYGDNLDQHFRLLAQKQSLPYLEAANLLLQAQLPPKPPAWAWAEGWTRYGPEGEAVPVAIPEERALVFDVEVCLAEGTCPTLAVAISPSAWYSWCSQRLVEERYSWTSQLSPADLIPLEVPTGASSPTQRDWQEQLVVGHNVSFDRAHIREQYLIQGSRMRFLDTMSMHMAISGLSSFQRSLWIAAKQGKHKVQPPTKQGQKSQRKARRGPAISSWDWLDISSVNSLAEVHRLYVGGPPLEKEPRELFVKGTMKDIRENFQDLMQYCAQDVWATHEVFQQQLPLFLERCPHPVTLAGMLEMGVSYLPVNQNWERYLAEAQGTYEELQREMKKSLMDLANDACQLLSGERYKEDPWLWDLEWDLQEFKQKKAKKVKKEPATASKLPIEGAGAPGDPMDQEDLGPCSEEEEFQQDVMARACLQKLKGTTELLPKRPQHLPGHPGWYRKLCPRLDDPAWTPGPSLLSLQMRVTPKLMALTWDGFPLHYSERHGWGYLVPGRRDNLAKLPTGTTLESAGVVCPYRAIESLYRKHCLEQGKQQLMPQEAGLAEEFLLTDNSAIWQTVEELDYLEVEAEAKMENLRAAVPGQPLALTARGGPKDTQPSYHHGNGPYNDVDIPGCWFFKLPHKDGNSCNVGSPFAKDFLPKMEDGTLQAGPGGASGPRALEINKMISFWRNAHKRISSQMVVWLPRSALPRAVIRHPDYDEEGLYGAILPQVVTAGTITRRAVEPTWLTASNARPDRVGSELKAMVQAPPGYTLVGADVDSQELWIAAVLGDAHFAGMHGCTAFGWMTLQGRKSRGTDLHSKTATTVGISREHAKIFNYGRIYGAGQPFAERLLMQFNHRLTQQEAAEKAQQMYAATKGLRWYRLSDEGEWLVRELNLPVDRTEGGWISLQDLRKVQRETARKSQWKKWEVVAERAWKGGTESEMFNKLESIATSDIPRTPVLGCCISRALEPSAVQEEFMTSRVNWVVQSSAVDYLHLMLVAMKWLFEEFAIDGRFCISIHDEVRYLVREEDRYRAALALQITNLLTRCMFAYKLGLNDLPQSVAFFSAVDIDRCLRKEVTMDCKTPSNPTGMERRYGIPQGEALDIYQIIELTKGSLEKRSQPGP
Briefly: Inhibition of human DNA polymerase gamma assessed as incorporation of [alpha-32P]dCTP up to 1mM preincubated for 30 mins by whatman DE81 paper binding assay. The method in brief: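 Human DNA polymerase α (20 μg/ml) or γ (50 μg/ml) in 50 mM Tris pH 7.5, 50 mM NaCl, activated calf thymus DNA, 20 μM each dNTP, [α-32P]dCTP, 5 mM MgCl2. Nucleotide inhibitor up to 1 mM. 37°C, quenched with EDTA at 30 min. Product measured by DE81 paper binding; IC50 by nonlinear fit.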

Assay [21] addresses DNA polymerase beta (Homo sapiens, UniProt P06746). Briefly: Inhibition of human DNA polymerase beta assessed as incorporation of [alpha-32P]dCTP up to 1mM preincubated for 30 mins by whatman DE81 paper binding assay. The method in brief: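 Human DNA polymerase β at 18 μg/ml final, in 50 mM Tris pH 7.5, 50 mM NaCl, 5 mM MgCl2, activated calf thymus DNA and 20 μM each dNTP with [α-32P]dCTP. Triphosphate up to 1 mM. 37°C, stopped at 30 min with EDTA. Products quantified by DE81 paper binding; IC50 by nonlinear fit.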

Active and inactive are the calls of the source. The calls are words filed in the database; no cut-off is given here. A value given as a limit tells only on which side of the number the result lay.

Regarding `Nc1ccn([C@@H]2O[C@H](COP(=O)(O)OP(=O)(O)OP(=O)(O)O)C[C@H]2O)c(=O)n1`, the inhibition (as a rule, the change of the read-out against control, counted positive when it falls) in assay [1] is “Active”. In addition, the concentration for half-maximal inhibition (IC50) – broadly, the concentration at which inhibition is half-maximal – in assay [2] was greater than 500 µM. For the same molecule, the inhibition in [3] was 67%.
For `[N-]=[N+]=N[C@]1(CO)O[C@@H](n2ccc(N)nc2=O)[C@H](O)[C@@H]1O` [4'-AZIDOCYTIDINE], the Selectivity ratio was determined as 1.3 in [4] and 4.7 in assay [10]. In addition, the concentration for an effect of 90% (EC90) (usually the concentration at which the effect reaches the 90% level) turned out to be 80.1 µM in assay [5]; 24.9 µM in assay [6]; 18.6 µM in [7]; 17 µM in assay [8]; 80.1 µM in assay [9].
As for `CC(C)CCn1c(=O)c(C2=NS(=O)(=O)c3cc(N(C)S(C)(=O)=O)ccc3N2)c(O)c2cccn21`, the EC50 (as a rule, the concentration needed to bring the measured effect to its halfway point) in assay [11] came out at 0.11 µM. Besides, the result in assay [12], in [13], in [16] and in assay [17] was inactive. The result in assay [14] was Active. The FC in assay [15] stood at 0.69.
Take `C[C@@]1(F)[C@H](O)[C@@H](CO)O[C@H]1n1ccc(N)nc1=O`: the concentration for an effect of 90% (EC90) in assay [18] is 0.45 µM; in [19], 0.52 µM. For the same molecule, the half-maximal effective concentration (EC50) in assay [19] was 0.075 µM.
In the case of `C[C@@]1(CO)[C@H](O)CC[C@@]2(C)[C@H]1CC[C@H]1C[C@@H]3C[C@@]12CC[C@]3(O)CO` [APHIDICOLIN], the IC50 in [20] and in assay [21] was greater than 100 µM throughout.
